Test results taken from ChEMBL document CHEMBL2086304, “Synthesis and in vitro antimycobacterial and isocitrate lyase inhibition properties of novel 2-methoxy-2'-hydroxybenzanilides, their thioxo analogues and benzoxazoles” (Eur J Med Chem, 2012).
≈ marks a conversion by molar mass, not a printed value.

Assays:
[1] = system: Mycobacterium tuberculosis; assay: Antimycobacterial activity against Mycobacterium tuberculosis 331/88 after 14 days by micromethod; type: functional; conditions: 331/88, 336 h
Outline: (§1)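 Inocula: M. tuberculosis My 331/88 at 10^-3 dilution, M. avium My 330/88 at 10^-5, M. kansasii My 235/80 and clinical isolate 6509/96 at 10^-4. Compounds added in DMSO at 1000 down to 0.5 (twofold series). Read at 14 and 21 days, plus 7 days for M. kansasii. MIC taken as lowest concentration inhibiting growth.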

[2] = system: Mycobacterium tuberculosis; assay: Antimycobacterial activity against Mycobacterium tuberculosis 331/88 after 21 days by micromethod; type: functional; conditions: 331/88, 504 h; outline: as §1
Mycobacterium avium [3] = assay: Antimycobacterial activity against isoniazid resistance Mycobacterium avium 330/88 after 14 days by micromethod; type: functional; conditions: 330/88, 336 h; outline: as §1
Mycobacterium avium [4] = assay: Antimycobacterial activity against isoniazid resistance Mycobacterium avium 330/88 after 21 days by micromethod; type: functional; conditions: 330/88, 504 h; outline: as §1
Mycobacterium kansasii [5] = assay: Antimycobacterial activity against Mycobacterium kansasii 6509/96 clinical isolate after 7 days by micromethod; type: functional; conditions: 6509/96, 168 h; outline: as §1
Mycobacterium kansasii [6] = assay: Antimycobacterial activity against isoniazid resistance Mycobacterium kansasii 225/80 after 7 days by micromethod; type: functional; conditions: 225/80, 168 h
Mycobacterium kansasii [7] = assay: Antimycobacterial activity against isoniazid resistance Mycobacterium kansasii 225/80 after 14 days by micromethod; type: functional; conditions: 225/80, 336 h
Mycobacterium kansasii [8] = assay: Antimycobacterial activity against isoniazid resistance Mycobacterium kansasii 225/80 after 21 days by micromethod; type: functional; conditions: 225/80, 504 h
Mycobacterium kansasii [9] = assay: Antimycobacterial activity against Mycobacterium kansasii 6509/96 clinical isolate after 14 days by micromethod; type: functional; conditions: 6509/96, 336 h; outline: as §1
Mycobacterium kansasii [10] = assay: Antimycobacterial activity against Mycobacterium kansasii 6509/96 clinical isolate after 21 days by micromethod; type: functional; conditions: 6509/96, 504 h; outline: as §1
[11] = molecular target: T1, Isocitrate lyase (Mycobacterium tuberculosis) (UniProt P9WKK7); assay: Inhibition of Mycobacterium tuberculosis H37Rv isocitrate lyase expressed in Escherichia coli HB101 at 10 umol/L
T1 sequence (whole entry): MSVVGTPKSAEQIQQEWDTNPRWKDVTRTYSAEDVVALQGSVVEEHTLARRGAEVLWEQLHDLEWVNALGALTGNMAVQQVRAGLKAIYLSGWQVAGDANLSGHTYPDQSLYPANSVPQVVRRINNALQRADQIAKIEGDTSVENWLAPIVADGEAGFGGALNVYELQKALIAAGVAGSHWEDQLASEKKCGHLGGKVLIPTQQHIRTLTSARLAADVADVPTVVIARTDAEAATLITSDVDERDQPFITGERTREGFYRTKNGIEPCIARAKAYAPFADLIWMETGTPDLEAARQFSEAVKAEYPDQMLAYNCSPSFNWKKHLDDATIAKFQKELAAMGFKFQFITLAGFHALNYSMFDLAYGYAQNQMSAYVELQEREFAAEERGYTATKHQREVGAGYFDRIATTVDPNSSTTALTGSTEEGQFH
Outline: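 Isocitrate lyase assayed per Dixon–Kornberg in 96-well format. Buffer: 50 mmol/L KH2PO4, 4 mmol/L MgCl2, 4 mmol/L phenylhydrazine, 12 mmol/L cysteine, pH 7.0. Glyoxylate phenylhydrazone read at 324 nm. Compounds added in DMSO, with DMSO-alone inhibition subtracted.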

HepG2 = assay: Cytotoxicity against human HepG2 cells after 24 hrs by CellTiter-96 cell viability assay; type: functional, cell-based; conditions: HepG2, 24 h
Outline: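 Hep G2 human hepatic cells (passage 12), 10,000 per well, grown 24 h at 37 °C, 5% CO2 in MEM with 1% glutamine, 10% FBS and 1% nonessential amino acids. Compounds in DMSO at eight increasing concentrations, quadruplicate, 24 h at 37 °C. Kit reagent added, 1.5 h at 37 °C, absorbance 490 nm. IC50 is the concentration reducing viability to 50% of control.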

[12] = Selectivity index, ratio of IC50 for human HepG2 cells to MIC for Mycobacterium tuberculosis 331/88 after 14 days; type: functional
Outline: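 Cytotoxicity in Hep G2 cells (passage 12), 10,000 cells/well, in MEM with 10% FBS, 1% glutamine and 1% nonessential amino acids. Cells preincubated 24 h, 37 °C, 5% CO2. Compounds in DMSO at eight concentrations in quadruplicate, 24 h. MTS-type reagent added for 1.5 h, A490 read, IC50 taken at 50% viability. SI = this IC50 over the 14-day M. tuberculosis MIC.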

SMILES | MIC [1] | MIC [2] | MIC (Mycobacterium avium [3]) | MIC (Mycobacterium avium [4]) | MIC (Mycobacterium kansasii [5]) | MIC (Mycobacterium kansasii [6]) | MIC (Mycobacterium kansasii [7]) | MIC (Mycobacterium kansasii [8]) | MIC (Mycobacterium kansasii [9]) | MIC (Mycobacterium kansasii [10]) | inhibition [11] | IC50 (HepG2) | Selectivity Index [12]
COc1ccc(Cl)cc1-c1nc2ccc(C(F)(F)F)cc2o1 | 62.5 µM (≈ 20.5 µg/mL) | 62.5 µM (≈ 20.5 µg/mL) | 250 µM (≈ 81.9 µg/mL) | 250 µM (≈ 81.9 µg/mL) | 62.5 µM (≈ 20.5 µg/mL) | 250 µM (≈ 81.9 µg/mL) | 250 µM (≈ 81.9 µg/mL) | 250 µM (≈ 81.9 µg/mL) | 62.5 µM (≈ 20.5 µg/mL) | 62.5 µM (≈ 20.5 µg/mL) | 0% |  | 
COc1cc(Cl)ccc1-c1nc2ccc(C(F)(F)F)cc2o1 | 250 µM (≈ 81.9 µg/mL) | 250 µM (≈ 81.9 µg/mL) | 125 µM (≈ 41 µg/mL) | 125 µM (≈ 41 µg/mL) | 250 µM (≈ 81.9 µg/mL) |  | 250 µM (≈ 81.9 µg/mL) | 250 µM (≈ 81.9 µg/mL) | 250 µM (≈ 81.9 µg/mL) | 250 µM (≈ 81.9 µg/mL) | 0% |  | 
COc1ccc(Cl)cc1C(=S)Nc1ccc(C(F)(F)F)cc1O | 62.5 µM (≈ 22.6 µg/mL) | 62.5 µM (≈ 22.6 µg/mL) | 32 µM (≈ 11.6 µg/mL) | 62.5 µM (≈ 22.6 µg/mL) | 32 µM (≈ 11.6 µg/mL) |  | 62.5 µM (≈ 22.6 µg/mL) | 62.5 µM (≈ 22.6 µg/mL) | 62.5 µM (≈ 22.6 µg/mL) | 62.5 µM (≈ 22.6 µg/mL) | 21% | 3.69 µM | 0.06
COc1ccc(Cl)cc1C(=O)Nc1cc(Br)ccc1O | 8 µM (≈ 2.85 µg/mL) | 8 µM (≈ 2.85 µg/mL) | 62.5 µM (≈ 22.3 µg/mL) | 62.5 µM (≈ 22.3 µg/mL) | 4 µM (≈ 1.43 µg/mL) | 4 µM (≈ 1.43 µg/mL) | 8 µM (≈ 2.85 µg/mL) | 8 µM (≈ 2.85 µg/mL) | 8 µM (≈ 2.85 µg/mL) | 8 µM (≈ 2.85 µg/mL) | 0% | 4.09 µM | 0.51
COc1ccc(Cl)cc1C(=O)Nc1cc(Cl)ccc1O | 16 µM (≈ 4.99 µg/mL) | 32 µM (≈ 9.99 µg/mL) | 125 µM (≈ 39 µg/mL) | 125 µM (≈ 39 µg/mL) | 8 µM (≈ 2.5 µg/mL) | 4 µM (≈ 1.25 µg/mL) | 16 µM (≈ 4.99 µg/mL) | 16 µM (≈ 4.99 µg/mL) | 16 µM (≈ 4.99 µg/mL) | 16 µM (≈ 4.99 µg/mL) | 0% |  | 
COc1ccc(Cl)cc1C(=S)Nc1cc(Cl)ccc1O | 16 µM (≈ 5.25 µg/mL) | 32 µM (≈ 10.5 µg/mL) | 32 µM (≈ 10.5 µg/mL) | 32 µM (≈ 10.5 µg/mL) | 16 µM (≈ 5.25 µg/mL) | 8 µM (≈ 2.63 µg/mL) | 8 µM (≈ 2.63 µg/mL) | 16 µM (≈ 5.25 µg/mL) | 32 µM (≈ 10.5 µg/mL) | 32 µM (≈ 10.5 µg/mL) | 0% | 8.6 µM | 0.54
COc1ccc(Cl)cc1-c1nc2cc(Cl)ccc2o1 | 125 µM (≈ 36.8 µg/mL) | 125 µM (≈ 36.8 µg/mL) | 250 µM (≈ 73.5 µg/mL) | 250 µM (≈ 73.5 µg/mL) | 250 µM (≈ 73.5 µg/mL) | 250 µM (≈ 73.5 µg/mL) | 250 µM (≈ 73.5 µg/mL) | 250 µM (≈ 73.5 µg/mL) | 250 µM (≈ 73.5 µg/mL) | 250 µM (≈ 73.5 µg/mL) | 0% |  | 
COc1cc(Cl)ccc1-c1nc2cc(Br)ccc2o1 | 250 µM (≈ 84.6 µg/mL) | 250 µM (≈ 84.6 µg/mL) | 250 µM (≈ 84.6 µg/mL) | 250 µM (≈ 84.6 µg/mL) | 250 µM (≈ 84.6 µg/mL) | 250 µM (≈ 84.6 µg/mL) | 250 µM (≈ 84.6 µg/mL) | 250 µM (≈ 84.6 µg/mL) | 250 µM (≈ 84.6 µg/mL) | 250 µM (≈ 84.6 µg/mL) | 0% |  | 
COc1ccc(Cl)cc1-c1nc2cc(Br)ccc2o1 | 250 µM (≈ 84.6 µg/mL) | 250 µM (≈ 84.6 µg/mL) | 250 µM (≈ 84.6 µg/mL) | 250 µM (≈ 84.6 µg/mL) | 250 µM (≈ 84.6 µg/mL) | 250 µM (≈ 84.6 µg/mL) | 250 µM (≈ 84.6 µg/mL) | 250 µM (≈ 84.6 µg/mL) | 250 µM (≈ 84.6 µg/mL) | 250 µM (≈ 84.6 µg/mL) | 0% |  | 
COc1ccc(Cl)cc1-c1nc2cc(Cl)c(Cl)cc2o1 | 125 µM (≈ 41.1 µg/mL) | 125 µM (≈ 41.1 µg/mL) | 125 µM (≈ 41.1 µg/mL) | 125 µM (≈ 41.1 µg/mL) | 125 µM (≈ 41.1 µg/mL) | 125 µM (≈ 41.1 µg/mL) | 125 µM (≈ 41.1 µg/mL) | 125 µM (≈ 41.1 µg/mL) | 125 µM (≈ 41.1 µg/mL) | 125 µM (≈ 41.1 µg/mL) | 4% |  | 
COc1cc(Cl)ccc1-c1nc2ccc(Cl)cc2o1 | 125 µM (≈ 36.8 µg/mL) | 125 µM (≈ 36.8 µg/mL) | 62.5 µM (≈ 18.4 µg/mL) | 62.5 µM (≈ 18.4 µg/mL) | 62.5 µM (≈ 18.4 µg/mL) | 62.5 µM (≈ 18.4 µg/mL) | 62.5 µM (≈ 18.4 µg/mL) | 62.5 µM (≈ 18.4 µg/mL) | 62.5 µM (≈ 18.4 µg/mL) | 62.5 µM (≈ 18.4 µg/mL) | 0% |  | 
